One compound from ChEMBL document CHEMBL5154854, “Identification of a Vitamin-D Receptor Antagonist, MeTC7, which Inhibits the Growth of Xenograft and Transgenic Tumors In Vivo” (J Med Chem, 2022) can be followed below.

This test has as its target T1, Vitamin D3 receptor (Homo sapiens) (UniProt P11473).
T1 sequence (whole entry): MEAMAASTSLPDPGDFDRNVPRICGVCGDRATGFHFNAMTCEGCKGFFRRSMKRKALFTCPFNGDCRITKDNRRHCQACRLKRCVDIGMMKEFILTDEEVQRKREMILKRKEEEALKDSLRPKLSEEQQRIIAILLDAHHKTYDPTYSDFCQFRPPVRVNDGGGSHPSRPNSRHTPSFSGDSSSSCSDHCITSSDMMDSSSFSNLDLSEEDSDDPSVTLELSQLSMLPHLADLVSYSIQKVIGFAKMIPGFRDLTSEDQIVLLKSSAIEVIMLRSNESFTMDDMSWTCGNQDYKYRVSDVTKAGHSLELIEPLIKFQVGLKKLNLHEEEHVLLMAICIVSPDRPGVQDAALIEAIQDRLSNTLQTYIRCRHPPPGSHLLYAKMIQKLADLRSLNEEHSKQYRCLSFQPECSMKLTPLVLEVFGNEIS
Kind of test: Antagonist activity at VDR LBD (unknown origin) using Alexa Fluor 647-labeled SRC2-3 as substrate incubated for 2 hrs in presence of calcitriol by fluorescence polarization assay. An outline of the steps: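 VDR-LBD (0.1 μM) with Alexa Fluor 647-labelled SRC2-3 (17.5 nM) and 10 nM 1,25(OH)2D3 in 25 mM PIPES, 50 mM NaCl, 0.01% NP-40, pH 6.75. Compounds were serially diluted 1:2 from 10 mM DMSO stocks and incubated 2 h. Polarization was read at 635/685 nm. Three independent experiments in quadruplicate; IC50 by variable-slope nonlinear regression.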

Bounds are passed on as bounds.

Take `CC(C)CCC[C@@H](C)[C@H]1CC[C@H]2C3=CC=C4C[C@@H](O)CC[C@]4(C)[C@H]3CC[C@]12C`: the Activity is greater than 100 µM.
